# Assay outcomes: PubChem, several laboratories
# A selection: hits, their analogues and other compounds. The true share with any hit is near 4.9%.
# STAT3 blocker: IL-6 driven STAT3 reporter inhibitors, primary screen, U3A cells, luciferase, luminescence, MLSCN library. AID 862, 2007. 190,000 compounds, 0.89% hits. IL-6 STAT3-luciferase reporter; host cell line lacks STAT1. inhibition, % at 5.5 µM;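 active = inhibition above the mean inhibition across all screened compounds plus 3 SD, cut at about 44% in these data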;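 note: 0% = DMSO only wells and 100% = 100 µM nifuroxazide control wells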
# STAT3 act: IL-6 driven STAT3 reporter potentiators, primary screen, U3A cells, luciferase, luminescence, MLSCN library | IL-6 STAT3-luciferase reporter; 100% = signal with IL-6 EC80 alone | activation (% of control), % at 5.6 µM | 190,000 compounds, 0.91% hits | AID 871, 2007;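 active = activation above the screen-wide mean of compound activation plus 3 SD, cut at about 130% in these data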;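 note: 0% = background luminescence of wells with medium and substrate only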
#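 Material: STAT3-luciferase reporter U3A cells. Controls: IL-6-treated wells, 100% activation. Read-out: % activation versus median of IL-6-stimulated wells. Probe or stimulus: IL-6 stimulus at 33 ng/mL final. Timing: compound 1 h, then IL-6 6 h at 37 °C. Signal: reporter luminescence signal.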
# STAT1 blocker: STAT1 signaling inhibitors, primary screen, cell-based, HTS, luciferase reporter; NIH 3T3 STAT1-luciferase reporter, IFN-gamma, luminescence; 200,000 compounds, 0.35% hits; AID 920, 2007; inhibition, % at 5.5 µM;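 active = inhibition above a set limit, the mean inhibition across all tested compounds plus 3 SD, cut at about 34% in these data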;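 note: 0% = IFN-gamma with DMSO and 100% = IFN-gamma with 300 µM nifuroxazide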
# APP 5'UTR act: activators of APP 5'UTR luciferase reporter, primary screen, SH-SY5Y cells; SH-SY5Y APP 5'UTR luciferase reporter, luminescence; zero percent = DMSO vehicle wells; 190,000 compounds, 1% hits; activation, % at 2 µM; AID 1276, 2008;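 active = activation above a set limit, based on mean plus 3 SD of controls, cut at about 140% in these data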
# STAT1 act: STAT1 signaling activators, primary screen, cell-based, HTS, luciferase reporter | NIH 3T3 STAT1-luciferase reporter, IFN-gamma, luminescence; 100% = IFN-gamma alone, no compound | activation (% of control), % at 5.5 µM | 200,000 compounds, 2.6% hits | AID 932, 2007;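 active = activation above the screen-wide mean activation plus 3 SD, cut at about 130% in these data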;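 note: raw ratio to IFN-gamma control signal so 100% means no change and 0% no light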
# NF-kB neuron act: activators of NF-kB expression in neurons, primary screen, cell-based, HTS; 190,000 compounds, 1.6% hits; human neuronal cells, NF-kB reporter expression; hits give high values; fold change at 12.5 µM; AID 1239, 2008; in the data active = fold change above about 3.3
# STAT1 act conf: STAT1 signaling activators, confirmation, cell-based, HTS, luciferase reporter | AID 1262, 2008 | 1,200 compounds, 97% hits | shares compounds with STAT1 act | activation (% of control), % at 5.7 µM | NIH 3T3 STAT1-luciferase reporter, IFN-gamma potentiation, luminescence; 100% = IFN-gamma EC80 alone, no compound;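 active = activation above a set limit carried over from the earlier primary STAT1 screen, cut at about 140% in these data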;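 note: simple ratio to median IFN-gamma plus DMSO wells so 0% means no light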
# NFkB act: NF-kB reporter activators, TNF-alpha stimulated, counter-screen for STAT1 activator project, cell-based, HEK293T, luciferase luminescence; activation (% of control), % at 5.7 µM; 100% = TNF-alpha with vehicle only; shares compounds with STAT1 act; 1,200 compounds, 43% hits;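 active = activation above the mean of solvent-only control wells plus 3 SD, set per campaign, cut at about 130% in these data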;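 note: TNF-alpha given at a submaximal dose yielding about 80% of full reporter signal; values are well signal over median control so 100% means no change and 0% no light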
# STAT3 act STAT1c: STAT3 reporter activation by STAT1 hits, confirmation, counter-screen for STAT1 activator project, U3A cells, luciferase, luminescence; shares compounds with STAT1 act; IL-6; cells lack STAT1; 100 = IL-6 alone, no compound effect; activation (% of control), % at 5.7 µM; 1,200 compounds, 46% hits;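 active = activation above the solvent-only control well mean plus 3 SD, set per plate batch, cut at about 110% in these data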;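 note: 0% = no luminescence and 100% = median IL-6 plus DMSO wells; higher means more STAT3 reporter activation so hits are non-selective activators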
# Numbers without * were called inactive; x = no result shown.
SMILES,STAT3 blocker,STAT3 act,STAT1 blocker,APP 5'UTR act,STAT1 act,NF-kB neuron act,STAT1 act conf,NFkB act,STAT3 act STAT1c
CCOC(=O)C(C)Sc1nc2c([nH]c3ccccc32)c(=O)n1C (stereo unspecified),-21,120,7,1,93,1.2,x,x,x
CCOC(=O)C1=C(C)Nc2ccccc2N=C1NC(=O)c1ccc(Cl)c(S(=O)(=O)N2CCCC2)c1,-1,105,1,17,96,0.37,x,x,x
Cc1cc(C)c2nc(-c3ccccn3)cc(C(=O)n3cccn3)c2c1,-26,122,-12,-12,108,1.1,x,x,x
C(=C\c1ccccc1)/C=N/Nc1nc2ccccc2s1,-32,130,-65,179*,158*,3,238*,141*,129*
O=C(Cc1ccc(Br)cc1)Nc1cccc(Cl)c1,-1,105,-3,1,100,1.2,x,x,x
CCN1C(=O)/C(=C/C=C2\C=CN(CC)c3ccccc32)SC1=S,0,102,0,98,100,0.99,x,x,x
Cc1ccc(C(=O)Nc2ccc(SC(F)F)cc2)s1,0,102,-80,112,173*,1.2,205*,141*,98
O=C(Nc1ccc(NC(=O)C23CC4CC(CC(C4)C2)C3)cn1)c1ccco1,-8,108,-93,95,185*,1.8,222*,142*,123*
COC(=O)c1ccc(CNC(=O)COC(=O)COc2ccc(OC)cc2)cc1,6,102,-5,-11,104,1,x,x,x
Cc1cc(C(=O)CSc2nncs2)c(C)n1-c1c(C)n(C)n(-c2ccccc2)c1=O,13,96,-8,-5,107,1.2,x,x,x
c1ccc2sc(Nc3nc4cc5c(cc4s3)OCO5)nc2c1,0,100,-98,195*,187*,4.7*,264*,149*,124*
CN1/C(=C\C(=O)c2cccs2)Sc2ccccc21,-30,130,-75,168*,169*,7.5*,222*,117,161*
CSCC(=O)Nc1nc(-c2ccc3c(c2)OCCO3)cs1,4,104,-65,153*,158*,4.8*,189*,139*,114*
CCCC(C)NC(=S)Nc1cc(C)cc(C)c1 (stereo unspecified),5,100,10,23,90,1.2,x,x,x
Cc1ccc(OC(=O)COc2ccccc2C)c(-n2nc3ccccc3n2)c1,8,95,-24,91,117,3.8*,x,x,x
CCOC(=O)c1c(NC(=O)CN2C(=O)NC(C)(c3ccc(Cl)cc3)C2=O)sc(C(=O)NC)c1C (stereo unspecified),-4,103,-3,9,103,1.1,x,x,x
CCC(=O)Nc1ccc(-c2nnc(-c3ccccc3)o2)cc1,40,68,-69,210*,163*,1,220*,121,113*
Cc1ccc(NC(=O)c2ccc(OC(=O)COc3cccc(Cl)c3)cc2)cc1,-18,112,-60,111,154*,1.6,170*,129,111*
Cc1ccc(OCC(=O)Nc2ccccc2[N+](=O)[O-])c(Br)c1,0,112,-66,154*,160*,5.7*,202*,135*,109
Cc1cc(C)cc(NC(=O)c2ccc([N+](=O)[O-])o2)c1,-8,108,-67,-71,162*,6.1*,115,116,108
Oc1ccc(-c2csc(-c3ccccc3)n2)cc1O,7,97,-58,53,151*,6.3*,166*,109,106
Cc1cc(/C=N/NC(=O)c2cccc(N(C)C)c2)c(C)n1-c1cc(C(=O)O)cc(C(=O)O)c1,4,105,-16,4,113,1.4,x,x,x
COc1ccccc1CP(=O)(c1ccccc1)c1ccccc1,12,92,7,-3,94,1.2,x,x,x
CCOC(=O)N1CCN(C(=O)c2ccc3c(c2)sc2nc(-c4ccc(OC)cc4)cn23)CC1,12,94,-13,19,112,0.66,x,x,x
O=C(Cc1nc(=O)c2ccccc2s1)Nc1ccccc1,4,103,-63,189*,157*,5.8*,274*,145*,122*
SMILES,STAT3 blocker,STAT3 act,STAT1 blocker,APP 5'UTR act,STAT1 act,NF-kB neuron act,STAT1 act conf,NFkB act,STAT3 act STAT1c
CC(C)c1ccccc1NC(=S)NCc1ccncc1,4,100,-5,5,105,1.1,x,x,x
Cc1nc(NC(=O)c2cccs2)ccc1Br,2,102,-69,133,161*,6.3*,201*,131,123*
C/C(N)=C(/C#N)C(=O)COC(=O)c1cc(C)n(-c2ccc(F)cc2)c1C,-3,106,-58,19,154*,1.9,173*,121,153*
Cc1ccc(C(C(=O)Nc2ccc3c(c2)OCO3)N(C)C(=O)Cc2c[nH]c3ccccc23)cc1 (stereo unspecified),1,102,3,21,97,0.91,x,x,x
CSc1nc2ccsc2c(=O)n1-c1ccccn1,9,92,0,14,100,1,x,x,x
c1csc(C2=NNC(=NC3CCCCC3)SC2)c1,1,107,-58,137*,155*,2.5,168*,119,109
CCCCCNc1nc(-c2ccccc2)cs1,20,83,-51,2,153*,6.4*,177*,125,100
CCOC(=O)c1cnc2c(-c3ccccc3)cnn2c1C,20,85,-60,155*,154*,7.3*,198*,135*,102
Cc1ccc(C)c(OCCOCCN2CCOCC2)c1,3,101,-6,4,106,1.2,x,x,x
Cc1nn(-c2ccccc2)c(C)c1/C=N/Nc1nc2ccccc2[nH]1,17,88,-116,154*,204*,2.9,289*,124,108
C=CCN(CC=C)C(=S)Nc1ccc(OC)c(OC)c1,0,106,-3,9,101,1.1,x,x,x
CC(=O)c1ccc(NC(=O)c2noc3c2CCCCC3)cc1,16,90,-55,161*,151*,5*,223*,129,102
